IC50 and inhibition data for 3 compounds are collected here from ChEMBL document CHEMBL1177716, “Kinesin spindle protein (KSP) inhibitors with 2,3-fused indole scaffolds” (J Med Chem, 2010).

For assay [1], the system named is HeLa. As to the kind of experiment: Cytotoxicity against human HeLa cells after 48 hrs […]. The assay is classed as functional, cell-based. To be noted: Homo sapiens, HeLa, 48 h.
The species entered for assay [2] is Sus scrofa. As to the kind of experiment: Inhibition of pig brain topoisomerase 2-mediated supercoiled DNA relaxation after 20 mins by agarose gel electrophoresis analysis. Summed up: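 Supercoiled DNA was incubated with topo II, with or without test compound. Gel lanes included supercoiled DNA alone, DNA plus enzyme without compound, and DNA plus enzyme with AMSA as the reference inhibitor.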

For assay [3], the species on record is Sus scrofa. As to the kind of experiment: Inhibition of pig brain topoisomerase 1-mediated supercoiled DNA relaxation after 20 mins by agarose gel electrophoresis analysis. Summed up:
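Supercoiled DNA was incubated with topo I, with or without test compound. Gel lanes included supercoiled DNA alone, DNA plus enzyme without compound, and DNA plus enzyme with camptothecin as the reference inhibitor.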

For assay [4], the target named is T1, Kinesin-like protein KIF23 (Homo sapiens) (UniProt Q02241).
T1 sequence (whole entry): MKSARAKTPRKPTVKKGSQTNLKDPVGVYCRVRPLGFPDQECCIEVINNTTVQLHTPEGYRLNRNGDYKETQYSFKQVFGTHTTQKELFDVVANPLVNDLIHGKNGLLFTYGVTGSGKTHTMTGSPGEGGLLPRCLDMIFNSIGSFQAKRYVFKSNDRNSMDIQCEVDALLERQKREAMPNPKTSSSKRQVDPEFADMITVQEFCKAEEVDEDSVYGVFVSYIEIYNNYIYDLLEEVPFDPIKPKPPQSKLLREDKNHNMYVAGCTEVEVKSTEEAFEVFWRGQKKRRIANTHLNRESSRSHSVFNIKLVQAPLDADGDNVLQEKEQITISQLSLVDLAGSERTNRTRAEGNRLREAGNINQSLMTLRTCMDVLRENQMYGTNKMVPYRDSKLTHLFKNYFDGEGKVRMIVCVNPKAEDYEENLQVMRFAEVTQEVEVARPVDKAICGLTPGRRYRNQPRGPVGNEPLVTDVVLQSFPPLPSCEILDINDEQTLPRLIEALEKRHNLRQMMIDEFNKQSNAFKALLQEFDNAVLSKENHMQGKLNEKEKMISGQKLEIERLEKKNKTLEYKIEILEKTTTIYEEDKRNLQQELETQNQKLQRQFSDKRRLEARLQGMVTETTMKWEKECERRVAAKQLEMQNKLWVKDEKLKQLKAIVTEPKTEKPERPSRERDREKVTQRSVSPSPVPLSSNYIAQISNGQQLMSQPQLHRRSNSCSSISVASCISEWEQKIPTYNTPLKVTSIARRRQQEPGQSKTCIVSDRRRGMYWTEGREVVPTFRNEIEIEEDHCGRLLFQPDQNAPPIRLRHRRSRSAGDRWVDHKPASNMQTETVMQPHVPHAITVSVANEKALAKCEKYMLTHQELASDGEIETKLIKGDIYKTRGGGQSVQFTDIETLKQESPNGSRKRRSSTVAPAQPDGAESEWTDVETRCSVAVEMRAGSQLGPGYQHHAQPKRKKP
As to the kind of experiment: Inhibition of MKLP-1 ATPase activity at 20 uM.

Assay [5] has as its target Centromere-associated protein E (Homo sapiens) (UniProt Q02224). As to the kind of experiment: Inhibition of CENP-E ATPase activity at 20 uM.
Assay [6] addresses T2, Kinesin-like protein KIF22 (Homo sapiens) (UniProt Q14807).
T2 sequence (whole entry): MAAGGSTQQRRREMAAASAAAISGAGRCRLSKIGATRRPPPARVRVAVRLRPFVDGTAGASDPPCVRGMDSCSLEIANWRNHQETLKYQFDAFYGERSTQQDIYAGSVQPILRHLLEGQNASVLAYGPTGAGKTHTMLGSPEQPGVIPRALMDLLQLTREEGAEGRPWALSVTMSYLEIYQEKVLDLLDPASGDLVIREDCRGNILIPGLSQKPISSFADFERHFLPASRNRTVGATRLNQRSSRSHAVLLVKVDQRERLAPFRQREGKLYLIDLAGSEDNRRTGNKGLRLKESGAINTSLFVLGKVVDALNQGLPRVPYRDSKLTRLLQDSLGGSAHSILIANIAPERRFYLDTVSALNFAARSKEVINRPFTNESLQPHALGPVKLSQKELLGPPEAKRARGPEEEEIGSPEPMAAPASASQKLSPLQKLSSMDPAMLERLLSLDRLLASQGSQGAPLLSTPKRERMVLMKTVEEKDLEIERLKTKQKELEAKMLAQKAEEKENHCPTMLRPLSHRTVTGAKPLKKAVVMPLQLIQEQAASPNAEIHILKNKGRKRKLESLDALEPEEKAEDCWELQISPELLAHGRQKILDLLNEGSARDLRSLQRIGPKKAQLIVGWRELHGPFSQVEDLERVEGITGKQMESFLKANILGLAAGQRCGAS
As to the kind of experiment: Inhibition of Kid ATPase activity at 20 uM.

Assay [7] concerns the target T3, Kinesin-like protein KIF11 (Homo sapiens, UniProt P52732).
T3 sequence (P52732 whole entry): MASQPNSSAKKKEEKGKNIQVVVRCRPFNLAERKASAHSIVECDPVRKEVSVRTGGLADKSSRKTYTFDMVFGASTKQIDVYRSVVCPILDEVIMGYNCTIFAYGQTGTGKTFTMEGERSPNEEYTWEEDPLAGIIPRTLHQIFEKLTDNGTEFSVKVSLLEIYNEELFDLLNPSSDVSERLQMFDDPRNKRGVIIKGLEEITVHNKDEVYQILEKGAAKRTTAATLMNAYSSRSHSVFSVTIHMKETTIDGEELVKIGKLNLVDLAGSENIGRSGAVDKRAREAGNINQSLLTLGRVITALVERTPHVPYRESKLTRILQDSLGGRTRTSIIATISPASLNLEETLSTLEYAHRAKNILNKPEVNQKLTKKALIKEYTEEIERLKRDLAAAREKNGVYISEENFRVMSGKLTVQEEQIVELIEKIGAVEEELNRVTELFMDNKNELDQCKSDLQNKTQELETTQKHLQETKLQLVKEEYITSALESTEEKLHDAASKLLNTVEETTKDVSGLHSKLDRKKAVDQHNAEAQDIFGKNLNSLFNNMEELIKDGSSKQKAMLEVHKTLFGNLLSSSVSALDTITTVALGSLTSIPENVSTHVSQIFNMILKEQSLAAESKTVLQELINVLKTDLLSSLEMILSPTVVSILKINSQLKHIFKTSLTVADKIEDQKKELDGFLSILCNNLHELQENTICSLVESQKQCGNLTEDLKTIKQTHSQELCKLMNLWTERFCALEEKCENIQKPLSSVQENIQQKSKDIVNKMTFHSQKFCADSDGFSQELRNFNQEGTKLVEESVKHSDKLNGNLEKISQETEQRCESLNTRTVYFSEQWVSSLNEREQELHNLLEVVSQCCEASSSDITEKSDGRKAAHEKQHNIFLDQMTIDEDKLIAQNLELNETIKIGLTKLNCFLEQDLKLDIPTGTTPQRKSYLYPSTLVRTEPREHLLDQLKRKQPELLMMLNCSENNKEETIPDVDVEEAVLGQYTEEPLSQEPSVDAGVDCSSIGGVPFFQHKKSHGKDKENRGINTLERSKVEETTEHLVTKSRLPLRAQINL
As to the kind of experiment: Inhibition of human C-terminally His6-tagged microtubule-activated KSP motor domain ATPase activity after 30 mins by luciferase-derived luminescence assay.

The source made the active and inactive calls. The calls are words filed in the database; no cut-off is given here.

Centromere-associated protein E (Homo sapiens), sequence (Q02224 whole entry): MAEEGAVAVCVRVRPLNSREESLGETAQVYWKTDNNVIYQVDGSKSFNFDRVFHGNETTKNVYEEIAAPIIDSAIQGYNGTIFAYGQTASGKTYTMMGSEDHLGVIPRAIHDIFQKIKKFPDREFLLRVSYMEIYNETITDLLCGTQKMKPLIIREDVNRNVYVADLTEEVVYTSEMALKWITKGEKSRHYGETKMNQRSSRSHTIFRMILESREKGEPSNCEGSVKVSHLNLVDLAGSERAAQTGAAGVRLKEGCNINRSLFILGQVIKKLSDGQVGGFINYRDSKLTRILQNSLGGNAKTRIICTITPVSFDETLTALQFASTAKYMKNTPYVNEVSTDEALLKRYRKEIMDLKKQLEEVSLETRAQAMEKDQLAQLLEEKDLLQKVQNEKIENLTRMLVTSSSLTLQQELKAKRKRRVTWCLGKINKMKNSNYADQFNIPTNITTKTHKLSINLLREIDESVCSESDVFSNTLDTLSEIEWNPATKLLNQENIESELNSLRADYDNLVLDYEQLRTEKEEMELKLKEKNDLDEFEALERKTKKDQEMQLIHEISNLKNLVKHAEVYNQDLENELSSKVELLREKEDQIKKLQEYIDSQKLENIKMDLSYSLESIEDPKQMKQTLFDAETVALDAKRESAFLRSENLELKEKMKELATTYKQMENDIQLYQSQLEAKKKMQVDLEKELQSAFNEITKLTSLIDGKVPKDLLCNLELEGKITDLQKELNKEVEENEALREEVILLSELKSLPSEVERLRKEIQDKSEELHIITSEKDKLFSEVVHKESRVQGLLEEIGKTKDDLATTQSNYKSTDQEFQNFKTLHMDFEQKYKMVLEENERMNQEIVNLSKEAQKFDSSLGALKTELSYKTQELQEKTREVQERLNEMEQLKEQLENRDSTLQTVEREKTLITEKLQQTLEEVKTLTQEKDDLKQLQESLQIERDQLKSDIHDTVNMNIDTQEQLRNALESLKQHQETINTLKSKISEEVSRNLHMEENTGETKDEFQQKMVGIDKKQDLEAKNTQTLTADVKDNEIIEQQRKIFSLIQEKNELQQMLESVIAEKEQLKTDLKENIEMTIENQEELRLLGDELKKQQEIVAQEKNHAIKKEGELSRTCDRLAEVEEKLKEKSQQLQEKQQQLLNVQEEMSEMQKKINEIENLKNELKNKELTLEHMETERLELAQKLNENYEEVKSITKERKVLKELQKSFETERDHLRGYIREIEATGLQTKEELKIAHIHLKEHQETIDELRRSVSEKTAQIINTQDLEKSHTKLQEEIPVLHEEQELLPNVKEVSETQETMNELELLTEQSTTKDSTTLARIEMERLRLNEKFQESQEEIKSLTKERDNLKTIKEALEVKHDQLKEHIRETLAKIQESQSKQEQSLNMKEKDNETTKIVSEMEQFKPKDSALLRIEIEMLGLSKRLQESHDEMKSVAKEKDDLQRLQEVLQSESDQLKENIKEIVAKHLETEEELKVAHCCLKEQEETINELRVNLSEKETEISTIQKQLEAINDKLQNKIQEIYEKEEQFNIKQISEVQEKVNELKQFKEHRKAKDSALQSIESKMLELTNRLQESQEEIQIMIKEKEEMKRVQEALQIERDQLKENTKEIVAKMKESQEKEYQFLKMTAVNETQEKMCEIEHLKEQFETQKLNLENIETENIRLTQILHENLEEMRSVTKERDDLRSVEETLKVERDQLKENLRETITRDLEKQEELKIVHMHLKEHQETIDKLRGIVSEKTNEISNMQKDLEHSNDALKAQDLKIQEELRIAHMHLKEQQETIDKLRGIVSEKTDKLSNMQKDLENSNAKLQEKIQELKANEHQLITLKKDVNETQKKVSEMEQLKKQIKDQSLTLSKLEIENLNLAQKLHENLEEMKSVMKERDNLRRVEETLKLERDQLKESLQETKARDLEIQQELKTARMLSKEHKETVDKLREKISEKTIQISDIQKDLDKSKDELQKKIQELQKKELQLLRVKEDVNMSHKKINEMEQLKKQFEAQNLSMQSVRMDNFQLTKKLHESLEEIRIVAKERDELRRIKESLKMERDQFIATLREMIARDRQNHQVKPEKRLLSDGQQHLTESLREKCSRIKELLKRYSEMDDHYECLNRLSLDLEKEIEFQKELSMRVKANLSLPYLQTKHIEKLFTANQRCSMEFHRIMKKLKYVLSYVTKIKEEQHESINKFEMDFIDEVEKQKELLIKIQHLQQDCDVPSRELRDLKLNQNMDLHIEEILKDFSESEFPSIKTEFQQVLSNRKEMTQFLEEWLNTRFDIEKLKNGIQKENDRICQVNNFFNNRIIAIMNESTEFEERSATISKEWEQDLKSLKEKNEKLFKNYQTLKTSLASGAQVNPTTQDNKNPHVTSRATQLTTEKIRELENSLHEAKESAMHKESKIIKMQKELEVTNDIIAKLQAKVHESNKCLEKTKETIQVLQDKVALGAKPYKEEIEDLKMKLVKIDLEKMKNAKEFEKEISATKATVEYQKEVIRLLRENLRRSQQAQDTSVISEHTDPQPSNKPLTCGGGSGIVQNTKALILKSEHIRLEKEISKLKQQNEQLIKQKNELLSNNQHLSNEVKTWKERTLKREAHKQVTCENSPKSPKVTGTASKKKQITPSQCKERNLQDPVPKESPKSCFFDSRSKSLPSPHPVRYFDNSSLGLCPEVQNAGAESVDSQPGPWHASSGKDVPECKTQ

Broadly, the IC50 is the concentration at which inhibition is half-maximal. Read a high IC50 as lower potency. `FC(F)(F)c1ccc2c(c1)[nH]c1ccccc12`: the figures for the IC50 in assay [1] and in assay [7] were 11 µM and 0.26 µM, respectively. Also, the inhibition entry in assay [2], in assay [3], in assay [4], in assay [5] and in assay [6] was “inactive” each time.
For the compound `FC(F)(F)c1ccc2[nH]c3ccccc3c2c1`, the IC50 is 14 µM in assay [1] and 0.95 µM in assay [7]. Moreover, the inhibition entry in assay [2], in assay [3], in assay [4], in assay [5] and in assay [6] was “inactive” each time.
`CC(C)(C)c1ccc2c(c1)[nH]c1ccccc12`: the results for the IC50 in assay [1] and in assay [7] were 40 µM and 0.3 µM, respectively. In addition, the inhibition entry in assay [2], in assay [3], in assay [4], in assay [5] and in assay [6] was “inactive” in each case.
